Results: ChEMBL document CHEMBL1938284, “Synthesis and biological activity of novel organoselenium derivatives targeting multiple kinases and capable of inhibiting cancer progression to metastases” (Eur J Med Chem, 2012)
Activity calls are given as the source filed them. The calls are words filed in the database; no cut-off is given here.

Assays:
[1] = tested on: MDA-MB-231; experiment: Cytotoxicity against human MDA231 cells at 10 uM; assay type: functional, cell-based
[2] = biological target: Tyrosine-protein kinase Lyn (Homo sapiens) (UniProt P07948); experiment: Inhibition of LYN at 1 uM
[3] = tested on: Mus musculus; experiment: Toxicity in SCID mouse xenografted with human MDA231 cells assessed as body weight loss at 60 mg/kg, ip administered 3 times a week for a total of 9 doses; assay type: organism-based; set-up: dose 60 mg/kg, route intraperitoneal; conditions: in vivo
[4] = tested on: Cancer cell lines; experiment: Antitumor activity against human MDA231 cells xenografted in SCID mouse assessed as inhibition of lung metastases of cancer cells at 60 mg/kg, ip administered 3 times a week for a total of 9 doses measured on day 40 by stereomicroscopic analysis; assay type: functional, organism-based; set-up: dose 60 mg/kg
Summary of the method: (§1)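 Female SCID mice, 6 per group, given 1.5 million MDA-231-M2 cells into the mammary fat pad. Once tumours were palpable, vehicle or compound was given at 60 mg/kg IP 3 times weekly for 9 injections. Mice sacrificed on day 40. Lungs fixed in 10% Bouin's and surface metastases counted by stereomicroscope. Primary tumour volume also recorded. Groups compared to vehicle by unpaired Student t test.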

[5] = biological target: T1, Ephrin type-A receptor 1 (Homo sapiens) (UniProt P21709); experiment: Inhibition of EPHA1 at 1 uM
T1 sequence (whole entry): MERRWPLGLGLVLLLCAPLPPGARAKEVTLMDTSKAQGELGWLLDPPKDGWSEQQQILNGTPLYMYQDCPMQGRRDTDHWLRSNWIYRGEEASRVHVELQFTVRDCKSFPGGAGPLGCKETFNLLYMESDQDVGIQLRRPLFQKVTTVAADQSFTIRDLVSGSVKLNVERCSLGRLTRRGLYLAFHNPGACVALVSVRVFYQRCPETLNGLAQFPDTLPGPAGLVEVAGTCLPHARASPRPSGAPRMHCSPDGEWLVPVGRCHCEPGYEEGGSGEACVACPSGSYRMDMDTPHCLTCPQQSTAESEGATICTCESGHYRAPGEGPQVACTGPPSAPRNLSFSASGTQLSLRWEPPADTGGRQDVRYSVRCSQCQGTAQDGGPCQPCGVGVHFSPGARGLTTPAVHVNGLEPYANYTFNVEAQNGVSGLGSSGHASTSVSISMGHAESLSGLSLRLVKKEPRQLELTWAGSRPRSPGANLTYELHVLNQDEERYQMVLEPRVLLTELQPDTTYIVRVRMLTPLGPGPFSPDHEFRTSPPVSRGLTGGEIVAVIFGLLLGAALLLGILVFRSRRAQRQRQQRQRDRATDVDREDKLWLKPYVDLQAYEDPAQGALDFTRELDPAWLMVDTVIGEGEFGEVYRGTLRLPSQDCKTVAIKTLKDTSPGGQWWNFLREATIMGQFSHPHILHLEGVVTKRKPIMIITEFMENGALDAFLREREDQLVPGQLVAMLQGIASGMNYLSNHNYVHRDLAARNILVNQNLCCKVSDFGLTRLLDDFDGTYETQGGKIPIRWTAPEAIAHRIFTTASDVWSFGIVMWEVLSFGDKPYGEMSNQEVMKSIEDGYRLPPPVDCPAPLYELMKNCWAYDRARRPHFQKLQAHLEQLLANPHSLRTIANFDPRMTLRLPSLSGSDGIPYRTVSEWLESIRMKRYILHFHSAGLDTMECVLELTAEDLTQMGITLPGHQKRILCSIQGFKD

[6] = tested on: MDA-MB-231; experiment: Cytotoxicity against human MDA231 cells at 50 uM; assay type: functional, cell-based
[7] = tested on: MDA-MB-231; experiment: Antitumor activity against human MDA231 cells xenografted in SCID mouse assessed as tumor growth inhibition at 60 mg/kg, ip administered 3 times a week for a total of 9 doses measured on day 40; assay type: functional, organism-based; set-up: dose 60 mg/kg; summary of the method: as §1
[8] = tested on: MDA231; experiment: Inhibition of lipoxygenase in human MDA231 cells; assay type: cell-based
[9] = tested on: Mus musculus; experiment: Apparent toxicity in SCID mouse xenografted with human MDA231 cells at 60 mg/kg, ip administered 3 times a week for a total of 9 doses; assay type: organism-based; set-up: dose 60 mg/kg, route intraperitoneal; conditions: in vivo
[10] = biological target: RAC-alpha serine/threonine-protein kinase (Homo sapiens, UniProt P31749); experiment: Inhibition of AKT-1
[11] = biological target: Protein kinase C alpha type (Homo sapiens, UniProt P17252); experiment: Inhibition of PKCalpha
[12] = biological target: T2, Focal adhesion kinase 1 (Homo sapiens, UniProt Q05397); experiment: Inhibition of human recombinant full-length FAK using ATP and Poly Glu:Tyr as substrate after 4 hrs by luminescence analysis
Summary of the method: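 Human recombinant full-length FAK incubated 4 h at room temperature in kinase buffer with ATP and Poly Glu:Tyr substrate, with or without compound at various concentrations.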
Target sequence in this assay (Q05397 whole entry): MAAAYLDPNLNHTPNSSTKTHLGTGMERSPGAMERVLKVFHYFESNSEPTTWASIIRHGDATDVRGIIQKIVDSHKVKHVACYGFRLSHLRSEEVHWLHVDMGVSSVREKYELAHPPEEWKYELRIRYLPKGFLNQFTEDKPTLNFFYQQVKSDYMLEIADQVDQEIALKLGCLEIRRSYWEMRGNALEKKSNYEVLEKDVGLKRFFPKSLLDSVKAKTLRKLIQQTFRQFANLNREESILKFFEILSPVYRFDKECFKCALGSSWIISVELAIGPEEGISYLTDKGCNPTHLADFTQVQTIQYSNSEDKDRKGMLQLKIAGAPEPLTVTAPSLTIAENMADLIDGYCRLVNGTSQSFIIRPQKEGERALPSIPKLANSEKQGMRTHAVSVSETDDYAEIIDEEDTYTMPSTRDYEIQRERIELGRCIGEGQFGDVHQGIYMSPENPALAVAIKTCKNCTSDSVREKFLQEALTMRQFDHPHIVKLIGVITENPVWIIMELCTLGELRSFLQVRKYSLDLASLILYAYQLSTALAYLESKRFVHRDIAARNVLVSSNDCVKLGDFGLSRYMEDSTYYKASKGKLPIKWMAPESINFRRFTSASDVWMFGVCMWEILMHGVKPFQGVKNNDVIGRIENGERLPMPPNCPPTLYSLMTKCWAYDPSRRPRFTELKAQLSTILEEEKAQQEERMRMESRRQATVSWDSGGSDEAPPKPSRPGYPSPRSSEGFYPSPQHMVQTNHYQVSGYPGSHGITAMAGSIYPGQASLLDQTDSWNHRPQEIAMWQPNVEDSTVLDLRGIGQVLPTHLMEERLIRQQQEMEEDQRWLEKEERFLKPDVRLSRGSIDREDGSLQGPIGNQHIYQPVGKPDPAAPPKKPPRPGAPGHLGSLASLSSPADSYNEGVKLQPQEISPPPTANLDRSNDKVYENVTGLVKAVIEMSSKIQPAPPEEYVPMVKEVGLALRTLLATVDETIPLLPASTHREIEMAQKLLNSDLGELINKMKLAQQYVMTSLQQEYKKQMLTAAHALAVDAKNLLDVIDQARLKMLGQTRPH

[13] = tested on: MDA-MB-231; experiment: Antiangiogenic activity in human MDA231 cells assessed as inhibition of cell migration at 10 uM after 12 to 24 hrs by wound healing migration assay; assay type: functional, cell-based
Summary of the method: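 MDA-231 cells grown on coverslips for 24 h, wounded by scraping with a micropipette tip, washed, then kept in fresh medium at 37 °C with compound at 10 μM final or DMSO. Photographed at 12 and 24 h. Remaining wound area measured. DMSO set to 0% inhibition. Mean ± SD of five independent experiments.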

[14] = biological target: T2, Focal adhesion kinase 1; experiment: Inhibition of FAK phosphorylation in EGF-stimulated human MDA231 cells using [gamma32P]ATP as substrate at 50 uM after 2 hrs by scintillation counting; assay type: cell-based
Summary of the method: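 MDA231 cells serum-starved overnight, treated with compound for 2 h, then stimulated with 20 ng/mL EGF for 30 min. Lysates immunoprecipitated with polyclonal anti-FAK. The immunocomplex was assayed in Hepes/MgCl2/MnCl2 buffer with 3 μCi/nmol [γ-32P]-ATP. Reactions stopped by boiling in SDS sample buffer. Bands excised after SDS-PAGE and counted by scintillation. Figure legend gives N = 4.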
Target sequence in this assay (Q05397 2-1052 limits assumed): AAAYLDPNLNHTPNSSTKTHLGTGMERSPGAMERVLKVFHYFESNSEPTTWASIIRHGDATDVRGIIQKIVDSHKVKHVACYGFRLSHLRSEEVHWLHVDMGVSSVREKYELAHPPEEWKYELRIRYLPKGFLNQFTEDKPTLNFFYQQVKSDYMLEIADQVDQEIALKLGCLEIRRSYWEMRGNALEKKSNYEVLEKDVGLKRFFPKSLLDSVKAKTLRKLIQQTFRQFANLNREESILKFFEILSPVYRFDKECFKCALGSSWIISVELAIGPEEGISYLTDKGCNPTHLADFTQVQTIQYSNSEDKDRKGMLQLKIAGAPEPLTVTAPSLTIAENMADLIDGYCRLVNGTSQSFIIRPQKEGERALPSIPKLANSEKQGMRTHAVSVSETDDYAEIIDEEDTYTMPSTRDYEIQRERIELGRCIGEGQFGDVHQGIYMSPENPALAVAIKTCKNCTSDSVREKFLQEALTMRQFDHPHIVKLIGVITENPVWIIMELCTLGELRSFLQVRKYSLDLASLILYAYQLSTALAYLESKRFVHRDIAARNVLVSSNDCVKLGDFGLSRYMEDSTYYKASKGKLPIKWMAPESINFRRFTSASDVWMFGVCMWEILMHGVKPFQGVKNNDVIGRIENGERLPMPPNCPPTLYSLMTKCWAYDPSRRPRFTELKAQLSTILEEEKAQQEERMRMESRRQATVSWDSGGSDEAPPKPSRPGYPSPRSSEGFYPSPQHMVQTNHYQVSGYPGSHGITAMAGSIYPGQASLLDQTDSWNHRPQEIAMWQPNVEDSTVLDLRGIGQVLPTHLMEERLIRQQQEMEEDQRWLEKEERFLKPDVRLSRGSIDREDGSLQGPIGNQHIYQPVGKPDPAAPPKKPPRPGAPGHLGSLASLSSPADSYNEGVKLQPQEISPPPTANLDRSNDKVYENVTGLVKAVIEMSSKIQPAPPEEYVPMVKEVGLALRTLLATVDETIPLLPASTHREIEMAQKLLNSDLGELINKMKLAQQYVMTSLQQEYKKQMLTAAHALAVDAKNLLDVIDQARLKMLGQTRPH

[15] = tested on: MDA-MB-231; experiment: Antiinvasive activity in human MDA231 cells at 10 uM after 48 hrs by Matrigel matrix assay; assay type: functional
Summary of the method: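 Serum-starved MDA-231 cells (30,000) placed with or without compound (10 μM) in the upper compartment of 8-µm Matrigel-coated Boyden chambers. Lower compartment held DMEM 0.2% BSA with 10% serum. Invasion ran 48 h, then invaded cells were fixed, stained and counted under a 40× objective. DMSO normalized to 0% inhibition. Mean ± SD, five experiments.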

Sequence of Tyrosine-protein kinase Lyn (Homo sapiens) (P07948 2-512 limits assumed): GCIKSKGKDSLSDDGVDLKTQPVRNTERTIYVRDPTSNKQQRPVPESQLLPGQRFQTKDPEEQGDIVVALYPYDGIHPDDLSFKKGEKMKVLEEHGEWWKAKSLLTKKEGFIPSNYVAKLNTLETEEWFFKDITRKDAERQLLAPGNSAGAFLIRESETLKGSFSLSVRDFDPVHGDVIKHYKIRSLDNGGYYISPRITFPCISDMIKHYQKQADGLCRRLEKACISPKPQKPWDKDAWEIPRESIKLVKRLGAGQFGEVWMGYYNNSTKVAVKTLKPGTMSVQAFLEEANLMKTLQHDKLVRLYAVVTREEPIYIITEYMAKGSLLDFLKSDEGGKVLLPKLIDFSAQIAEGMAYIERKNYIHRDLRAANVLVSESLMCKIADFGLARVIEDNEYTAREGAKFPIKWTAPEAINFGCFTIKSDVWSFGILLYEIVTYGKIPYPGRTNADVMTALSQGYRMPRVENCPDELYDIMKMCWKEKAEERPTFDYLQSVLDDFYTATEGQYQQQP
Sequence of RAC-alpha serine/threonine-protein kinase (P31749 whole entry): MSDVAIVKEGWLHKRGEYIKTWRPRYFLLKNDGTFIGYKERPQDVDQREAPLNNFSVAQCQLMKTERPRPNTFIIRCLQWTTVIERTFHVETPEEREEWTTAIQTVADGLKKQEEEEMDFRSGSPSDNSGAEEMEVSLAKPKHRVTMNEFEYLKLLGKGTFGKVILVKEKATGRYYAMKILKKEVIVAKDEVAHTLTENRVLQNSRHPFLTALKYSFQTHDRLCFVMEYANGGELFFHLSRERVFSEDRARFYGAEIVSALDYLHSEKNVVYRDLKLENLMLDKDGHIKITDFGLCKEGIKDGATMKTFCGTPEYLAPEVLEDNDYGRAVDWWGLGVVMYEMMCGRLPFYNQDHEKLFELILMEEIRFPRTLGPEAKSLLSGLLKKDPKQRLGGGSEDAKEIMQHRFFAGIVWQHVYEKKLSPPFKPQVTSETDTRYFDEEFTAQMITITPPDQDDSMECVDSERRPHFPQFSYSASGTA

Row | SMILES | Activity [1] | inhibition [2] [%] | Activity [3] | inhibition [4] | inhibition [5] [%] | Activity [6] | growth inhibition (GI) [7] | inhibition [8] | Activity [9] | IC50 [10] [nM] | IC50 [11] [nM] | IC50 [12] [nM] | inhibition [13] | inhibition [14] | Activity [15]
1 | CC(=O)OC[C@H]1O[C@@H](O[C@H]2[C@H](OC(C)=O)[C@@H](OC(C)=O)[C@H](n3[se]c4ccccc4c3=O)O[C@@H]2COC(C)=O)[C@H](OC(C)=O)[C@@H](OC(C)=O)[C@H]1OC(C)=O | inactive | 0 | Non-toxic | Active | 0 | Active | Active | inactive | Non-toxic |  |  |  |  |  | 
2 | O=C(CCCn1[se]c2ccccc2c1=O)N[C@@H]1O[C@H](CO)[C@@H](O)[C@H](O)[C@H]1O | inactive | 0 |  |  | 0 |  |  | inactive |  | 880 | 730 | 960 |  |  | 
3 | O=c1c2ccccc2[se]n1-c1ccccc1 [EBSELEN] |  | 0 | Non-toxic | inactive | 0 |  | inactive |  | Non-toxic |  |  |  | inactive | inactive | inactive
4 | CC(=O)OC[C@H]1O[C@@H](NC(=O)CCCn2[se]c3ccccc3c2=O)[C@H](OC(C)=O)[C@@H](OC(C)=O)[C@@H]1OC(C)=O | inactive | 0 |  |  | 0 |  |  | inactive |  | 800 | 740 | 920 |  |  | 
